Assay results as given in ChEMBL document CHEMBL1795237, “Total synthesis of largazole and analogues: HDAC inhibition, antiproliferative activity and metabolic stability” (Bioorg Med Chem, 2011).
Activity calls are given as the source filed them. The rule behind the calls is not given here.

Columns and labels:
MCF7 = test: Growth inhibition of human MCF7 cells; assay type: functional
[1] = Half life in mouse liver homogenates at 100 uM by UPLC/MS analysis; assay type: ADME, tissue-based
How it was run: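 Compound added to preincubated murine liver homogenate (tissue broken up in 10 mM Tris pH 7.4, 1:3 w:v) at 37 °C, final 100 μM. Samples taken at 0, 15, 30, 45, 60, 120 min, quenched in methanol, centrifuged 10,000g to remove protein. Supernatant analyzed by reversed-phase C18 UPLC with MeOH/water/0.05% TFA gradient; parent ions monitored by ESI MS selected ion recording.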

[2] = molecular target: T1, Histone deacetylase (Homo sapiens) (UniProt Q13547+O15379+Q9UBN7+Q92769+Q9UQL6+Q8WUI4+Q9BY41+Q96DB2+P56524+Q9UKV0+Q969S8); conditions: SKBr3, 100 nM
[3] = molecular target: T1, Histone deacetylase (Homo sapiens); conditions: MDA-MB-231, 100 nM
[4] = molecular target: T1, Histone deacetylase (Homo sapiens); conditions: MCF7, 100 nM

Row | SMILES | GI (MCF7) [nM] | half-life at 100 µM [1] [min] | inhibition [2] | inhibition [3] | inhibition [4]
1 | CC(C)[C@H]1NC(=O)[C@]2(C)CSC(=N2)c2csc(n2)[C@@H](Cc2ccccc2)NC(=O)C[C@@H](/C=C/CCS)OC1=O | 377 |  |  |  | 
2 | C[C@@]12CSC(=N1)c1csc(n1)CNC(=O)C[C@@H](/C=C/CCS)OC(=O)CNC2=O | 2458 | 32 |  |  | 
3 | C[C@@]12CSC(=N1)c1csc(n1)CNC(=O)C[C@@H](/C=C/CCS)OC(=O)CCNC2=O | 5900 | ≤ 5 |  |  | 
4 | CC(C)[C@H]1NC(=O)C(C)(C)NC(=O)c2csc(n2)CNC(=O)C[C@@H](/C=C/CCS)OC1=O | > 10000 | ≤ 5 |  |  | 
5 | CC(C)[C@@H]1NC(=O)[C@]2(C)CSC(=N2)c2csc(n2)CNC(=O)C[C@@H](/C=C/CCS)OC1=O [LARGAZOLE THIOL] |  | 51 |  |  | 
6 | CC(C)[C@H]1NC(=O)[C@]2(C)CSC(=N2)c2csc(n2)CNC(=O)C[C@@H](/C=C/CCS)OC1=O [LARGAZOLE THIOL] | 277 |  | inactive | inactive | inactive
7 | CCCCCCCC(=O)SCC/C=C/[C@@H]1CC(=O)NCc2nc(cs2)C2=N[C@@](C)(CS2)C(=O)N[C@@H](C(C)C)C(=O)O1 [LARGAZOLE] | 5 | ≤ 5 | Active | Active | Active
